Source: ChEMBL document CHEMBL1154187, “Synthesis and biological evaluation of 2-heteroarylthioalkanoic acid analogues of clofibric acid as peroxisome proliferator-activated receptor alpha agonists” (J Med Chem, 2009)
Active and inactive are the calls of the source. The calls are words filed in the database; no cut-off is given here.

What was measured:
Type in all cases: functional, cell-based
[1] = target: T1, Peroxisome proliferator-activated receptor alpha (Homo sapiens) (UniProt Q07869); experiment: Agonist activity at human PPARalpha expressed in HEK293 cells assessed as receptor transactivation at 150 uM by luciferase reporter gene assay relative to control
T1 sequence (whole entry): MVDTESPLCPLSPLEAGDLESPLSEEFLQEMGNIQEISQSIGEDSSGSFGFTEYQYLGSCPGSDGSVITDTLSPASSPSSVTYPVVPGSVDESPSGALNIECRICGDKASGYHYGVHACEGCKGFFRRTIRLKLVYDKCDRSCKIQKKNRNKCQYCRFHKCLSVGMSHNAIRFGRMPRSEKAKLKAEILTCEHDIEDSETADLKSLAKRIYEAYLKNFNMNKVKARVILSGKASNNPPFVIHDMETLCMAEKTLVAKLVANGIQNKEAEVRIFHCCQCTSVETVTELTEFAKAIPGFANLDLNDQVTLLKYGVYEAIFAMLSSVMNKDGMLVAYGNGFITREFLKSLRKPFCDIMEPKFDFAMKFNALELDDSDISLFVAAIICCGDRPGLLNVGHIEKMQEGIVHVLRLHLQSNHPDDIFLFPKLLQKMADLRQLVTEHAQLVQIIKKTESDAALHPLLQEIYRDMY
Procedure, shortened: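 Cells co-transfected by calcium phosphate with human PPARα expression plasmid, luciferase reporter and renilla in serum-free medium. Ligand in DMSO (≤0.1% v/v final) added 6 h post-transfection at 150 μM. Luciferase normalized to renilla, expressed as fold activation over untreated cells; at least three separate experiments, mean ± SEM.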

[2] = target: T2, Peroxisome proliferator-activated receptor alpha (Homo sapiens, UniProt Q07869); experiment: Agonist activity at human PPARalpha expressed in HEK293 cells assessed as receptor transactivation at by luciferase reporter gene assay
T2 sequence (Q07869 whole entry): T1 sequence (whole entry)
Procedure, shortened: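 Human PPARα reporter-gene transactivation: calcium phosphate co-transfection of receptor plasmid, luciferase reporter and renilla. Ligand in DMSO (≤0.1% v/v final) added 6 h after transfection at five concentrations, 1 to 150 μM. At least three separate experiments, ± SEM.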

[3] = target: T1, Peroxisome proliferator-activated receptor alpha (Homo sapiens); experiment: Agonist activity at PPARalpha in human HepG2 cells assessed as increase in CPT1A mRNA expression at 150 uM after 48 hrs by RTqPCR relative to untreated control
Procedure, shortened: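 HepG2 grown in DMEM + 10% FBS, 37 °C, 5% CO2; 1×10^6 cells seeded in six-well dishes, grown 24 h, then given ligand at 150 μM or DMSO vehicle for 48 h. Total RNA by TRIzol; SYBR Green RTqPCR, primers 150 nM final, 60 ng cDNA, 40 cycles. CPT1A normalized to cyclophilin and to vehicle-treated cells; mean ± SEM of four determinations in duplicate.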

| Activity [1] | fold change (FC) [1] | EC50 [2] [µM] | fold change (FC) [3] | Activity [3] | SMILES |
| --- | --- | --- | --- | --- | --- |
| inactive |  |  |  |  | CC(Sc1nc2cc(C#N)ccc2s1)C(=O)O (racemic) |
|  | 3.2 | 9.3 |  |  | CC(Sc1nc2cc(Br)ccc2s1)C(=O)O (racemic) |
| inactive |  |  |  |  | CC(C)(Sc1nc2ccc(C#N)cc2s1)C(=O)O |
| inactive |  |  |  |  | CC(C)(Sc1nc2cc(C(F)(F)F)ccc2s1)C(=O)O |
| inactive |  |  |  |  | CC(C)(Sc1cccs1)C(=O)O |
|  | 2.6 | 9.8 |  |  | CCOc1ccc2nc(SC(C)C(=O)O)sc2c1 (racemic) |
|  | 1.7 | 36.1 |  |  | CC(C)(Sc1nc2ccc(C(F)(F)F)cc2s1)C(=O)O |
|  | 1.9 | 84.3 |  |  | CC(Sc1nc2ccc(Br)cc2s1)C(=O)O (racemic) |
|  | 1.6 |  | 2 |  | CC(C)(Oc1ccc(Cl)cc1)C(=O)O |
|  | 2.6 | 45.8 |  |  | CC(C)(Sc1nc2ccc(Br)cc2s1)C(=O)O |
|  | 3.4 | 62.5 |  |  | CC(Sc1nc2cc(Cl)ccc2s1)C(=O)O (racemic) |
|  | 1.7 | 38.9 |  |  | CC(C)(Sc1nc2ccc(Cl)cc2s1)C(=O)O |
|  | 2.9 | 33.3 |  |  | COc1ccc2sc(SC(C)C(=O)O)nc2c1 (racemic) |
|  | 2.6 | 55.9 |  |  | C[C@H](Sc1nc2cc(Cl)ccc2s1)C(=O)O |
|  | 3.3 | 69.3 |  |  | CCOc1ccc2nc(SC(C)(C)C(=O)O)sc2c1 |
|  | 2.9 | 1.9 |  | Active | COc1ccc2sc(S[C@@H](C)C(=O)O)nc2c1 |
|  | 4.5 | 2.5 |  | Active | CC(C)(Sc1nc2cc(Br)ccc2s1)C(=O)O |
|  | 2.3 | 57.3 |  |  | COc1ccc2sc(S[C@H](C)C(=O)O)nc2c1 |
|  | 1.9 | 46.3 |  |  | CC(C)(Sc1nc2cc(C#N)ccc2s1)C(=O)O |
|  | 4.7 | 14.8 |  |  | CCCC(Sc1nc2ccc(OCC)cc2s1)C(=O)O (racemic) |
|  | 1.6 | 35.9 |  |  | CC(C)(Sc1nc2cc(Cl)ccc2s1)C(=O)O |
| inactive |  |  |  |  | CC(C)(Sc1ccccn1)C(=O)O |
| inactive |  |  |  |  | CCCCCCC(Sc1nc2cc(Cl)ccc2s1)C(=O)O (racemic) |
|  | 2.8 | 1.8 | 2 |  | CC(C)(Sc1ccc(Cl)s1)C(=O)O |
|  | 2 | 45.8 |  |  | COc1ccc2sc(SC(C)(C)C(=O)O)nc2c1 |
|  | 1.6 | 14.3 |  |  | O=C(O)C(Sc1nc2cc(Cl)ccc2s1)c1ccccc1 (racemic) |
|  | 2.7 | 9.3 |  |  | CCCC(Sc1nc2cc(Cl)ccc2s1)C(=O)O (racemic) |
|  | 4.5 | 73.5 |  |  | C[C@@H](Sc1nc2cc(Cl)ccc2s1)C(=O)O |
| inactive |  |  |  |  | CC(C)(Sc1nc2ccccc2s1)C(=O)O |
